The values that follow come from ChEMBL document CHEMBL2176927 (J Med Chem, 2012).

A word on the inhibition: it is the percentage by which the read-out fell short of the control. What is called IC50 is the concentration that inhibits the measured activity by half. The Ki is the dissociation constant of the complex between target and ligand, obtained from inhibition or displacement. Usually AUC stands for concentration integrated over time. Usually half-life stands for the time needed for the level to fall by half in the phase considered. The bioavailability is the share of a dose that reaches the circulation, judged against a reference dose that is usually intravenous. A word on the clearance: it is a measure of how efficiently the substance is removed, as volume per time.

Activity calls are given as the source filed them. Bounds are passed on as bounds.

Data set [1] is described as follows: Clearance in rat liver microsomes. In kind it is ADME, Microsome. The method, boiled down: (§1)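 Hepatic clearance (Clhep) predicted from incubation with human, rat or mouse liver microsomes.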
Background: Liver microsomes are vesicles of endoplasmic reticulum, rich in cytochrome P450 enzymes.

A short description of data set [2]: Plasma protein binding in mouse. In kind it is ADME, cell-free. Conditions: read-out: PPB (converted).
A short description of data set [3]: Clearance in human liver microsomes. In kind it is ADME, Microsome. A digest of the protocol: as §1
The target in data set [4] is T1, Phosphatidylinositol 4,5-bisphosphate 3-kinase catalytic subunit delta isoform (Homo sapiens) (UniProt O00329).
T1 sequence (whole entry): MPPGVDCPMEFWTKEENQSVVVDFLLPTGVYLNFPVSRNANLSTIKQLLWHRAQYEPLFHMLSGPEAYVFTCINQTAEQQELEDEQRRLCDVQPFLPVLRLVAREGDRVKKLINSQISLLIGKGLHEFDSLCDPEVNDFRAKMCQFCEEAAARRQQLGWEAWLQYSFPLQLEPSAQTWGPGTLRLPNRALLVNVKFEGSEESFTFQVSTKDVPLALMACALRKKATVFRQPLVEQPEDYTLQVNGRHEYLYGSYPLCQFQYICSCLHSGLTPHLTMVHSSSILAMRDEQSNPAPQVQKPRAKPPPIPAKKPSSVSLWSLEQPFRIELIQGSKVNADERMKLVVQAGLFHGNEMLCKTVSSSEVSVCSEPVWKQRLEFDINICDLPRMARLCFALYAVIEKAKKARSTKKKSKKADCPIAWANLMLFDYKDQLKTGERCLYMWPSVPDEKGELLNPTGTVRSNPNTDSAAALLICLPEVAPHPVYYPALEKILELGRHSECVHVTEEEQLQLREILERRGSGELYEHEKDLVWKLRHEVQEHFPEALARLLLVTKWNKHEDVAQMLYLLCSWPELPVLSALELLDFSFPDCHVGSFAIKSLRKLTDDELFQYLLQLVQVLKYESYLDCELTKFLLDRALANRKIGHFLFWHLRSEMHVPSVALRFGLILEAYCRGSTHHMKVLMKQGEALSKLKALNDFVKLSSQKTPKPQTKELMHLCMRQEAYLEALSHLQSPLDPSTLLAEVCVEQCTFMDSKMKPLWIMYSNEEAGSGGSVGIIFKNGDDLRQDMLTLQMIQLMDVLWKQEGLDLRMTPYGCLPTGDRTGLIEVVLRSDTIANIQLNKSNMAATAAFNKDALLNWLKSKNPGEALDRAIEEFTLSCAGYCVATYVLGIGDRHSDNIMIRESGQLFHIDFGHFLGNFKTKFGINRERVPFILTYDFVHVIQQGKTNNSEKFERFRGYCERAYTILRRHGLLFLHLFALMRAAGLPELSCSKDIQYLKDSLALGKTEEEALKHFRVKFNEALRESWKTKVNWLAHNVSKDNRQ
Kind of data set: Inhibition of PI3Kdelta at 1 uM. A digest of the protocol:
(§2)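 Kinase selectivity panel of 250 kinases. Test compound at 1 µM; percent inhibition recorded for each kinase.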

Data set [5] deals with Phosphatidylinositol 4,5-bisphosphate 3-kinase catalytic subunit gamma isoform (Homo sapiens) (UniProt P48736). Kind of data set: Inhibition of PI3Kgamma at 1 uM. A digest of the protocol:
as §2

The target in another data set is Cytochrome P450 2C9 (Homo sapiens, UniProt P11712). Kind of data set: Inhibition of CYP2C9-mediated warfarin metabolism. The data set is classed as ADME. The following applies: recombinant enzyme.
Data set [6] concerns Mus musculus. Put plainly: Toxicity in human PC3 cells xenografted mouse assessed as reduction of body weight at 100 mg/kg, po qd for 14 days. In kind it is organism-based, PC-3. Also noted: dose 100 mg/kg, route oral; scale not given: the % may be the effect or the level left. Conditions: in vivo, 336 h. The method, boiled down:
(§3)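 Female NCR.nude mice implanted s.c. in right hind flank with NCI-PC3 cells (5 × 10^6 in Hank's balanced salt solution). Dosing started QD at average tumor volume 200 mm3, 5 mice per group. Body weight recorded twice weekly; 10% body weight loss was the limit for tolerated doses, and mice were euthanized at 20% loss or tumor volume 2000 mm3.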
For orientation: Xenograft models place foreign cells or tissue in a host animal.

The test system of data set [7] is PC-3. Put plainly: Cytotoxicity against human pTEN deficient PC3 after 3 days. The data set is classed as functional, cell-based. Conditions: PC-3, 72 h.
The nature of data set [8]: Plasma protein binding in rat. In kind it is ADME, cell-free. Conditions: read-out: PPB (converted).
For data set [9], the target named is Serine/threonine-protein kinase mTOR (Homo sapiens, UniProt P42345). Put plainly: Inhibition of human recombinant mTOR by FRET assay.
Data set [10] in a line: AUC in mouse at 5 mg/kg, po. The data set is classed as ADME, organism-based. Also noted: dose 5 mg/kg, route oral. The following applies: plasma.
The next data set addresses T2, Cytochrome P450 1A2 (Homo sapiens, UniProt P05177).
T2 sequence (P05177 whole entry): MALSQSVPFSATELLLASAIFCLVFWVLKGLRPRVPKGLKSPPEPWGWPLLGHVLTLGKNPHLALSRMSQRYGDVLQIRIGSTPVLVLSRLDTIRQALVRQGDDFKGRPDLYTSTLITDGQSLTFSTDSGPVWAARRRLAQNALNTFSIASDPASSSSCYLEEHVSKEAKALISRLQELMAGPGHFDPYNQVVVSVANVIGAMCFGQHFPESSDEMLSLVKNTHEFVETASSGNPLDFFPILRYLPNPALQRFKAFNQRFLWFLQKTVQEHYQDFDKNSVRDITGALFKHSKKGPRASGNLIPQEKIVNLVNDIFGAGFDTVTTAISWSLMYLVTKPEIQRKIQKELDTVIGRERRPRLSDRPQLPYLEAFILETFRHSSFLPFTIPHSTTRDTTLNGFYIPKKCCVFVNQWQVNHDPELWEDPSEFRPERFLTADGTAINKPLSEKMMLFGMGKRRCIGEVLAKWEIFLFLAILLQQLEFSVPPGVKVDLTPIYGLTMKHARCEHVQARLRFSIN
Kind of data set: Inhibition of CYP1A2-mediated phenacetin metabolism. In kind it is ADME. Conditions: recombinant enzyme.

The target in data set [11] is Phosphatidylinositol 4,5-bisphosphate 3-kinase catalytic subunit alpha isoform (Homo sapiens) (UniProt P42336). Kind of data set: Inhibition of PI3Kalpha at 1 uM. A digest of the protocol: as §2
The test system of data set [12] is Mus musculus. Put plainly: Inhibition of mTORC2 in human PC3 cells xenografted mouse assessed as reduction of phosphorylated Akt level at 12.5 to 100 mg/kg, po after 6 hrs. The data set is classed as functional, organism-based. Conditions: PC-3. The method, boiled down:
(§4)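 NCI-PC3 s.c. xenografts in female NCR.nude mice grown to about 500 mm3, then randomized (n = 4). Oral suspension in 0.5% methylcellulose/0.2% Tween 80. Tumors were lysed, normalized by BCA assay, and loaded at 20 µg/well. pAkt Ser473 and total Akt were measured in duplex on Meso Scale electrochemiluminescence in duplicate per mouse, relative to time-matched vehicle mean.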

Data set [13] can be described thus: Plasma protein binding in human. In kind it is ADME, cell-free. The following applies: read-out: PPB (converted).
A short description of data set [14]: Clearance in mouse liver microsomes. The data set is classed as ADME, Microsome. A digest of the protocol:
as §1

A further data set addresses Cytochrome P450 3A4 (Homo sapiens, UniProt P08684). Kind of data set: Inhibition of CYP3A4-mediated midazolam and testosterone metabolism. The data set is classed as ADME. Conditions: recombinant enzyme.
Data set [15] can be described thus: Half life in mouse at 1 mg/kg, iv. In kind it is ADME, organism-based. Conditions: in vivo. More on the design: dose 1 mg/kg, route intravenous.
Data set [16] is described as follows: Volume of distribution at steady state in mouse at 1 mg/kg, iv. The data set is classed as ADME, organism-based. Also noted: dose 1 mg/kg, route intravenous. Conditions: in vivo, read-out: Vdss.
The test system of data set [17] is Mus musculus. Put plainly: Inhibition of mTORC1 in human PC3 cells xenografted mouse assessed as reduction of phosphorylated p70S6K level at 12.5 to 100 mg/kg, po after 6 hrs. The data set is classed as functional, organism-based. The following applies: PC-3.
Data set [18] in a line: Inhibition of mTORC2 in human pTEN deficient NCI-PC3 cells assessed as reduction of Akt phosphorylation at Ser473. The data set is classed as cell-based.
The nature of data set [19]: Oral bioavailability in mouse at 5 mg/kg. The data set is classed as ADME, organism-based. The following applies: in vivo.
The next data set addresses Cytochrome P450 2C19 (Homo sapiens, UniProt P33261). Put plainly: Inhibition of CYP2C19-mediated mephenytoin metabolism. In kind it is ADME. Conditions: recombinant enzyme.
Data set [20] can be described thus: Clearance in mouse at 1 mg/kg, iv. More on the design: dose 1 mg/kg, route intravenous. The following applies: in vivo. In kind it is ADME, organism-based.
For the next data set, the target named is Cytochrome P450 2D6 (Homo sapiens, UniProt P10635). Kind of data set: Inhibition of CYP2D6-mediated dextromethorphan metabolism. The data set is classed as ADME. The following applies: recombinant enzyme.
The subject of data set [21] is PC-3. Put plainly: Antitumor activity against human PC3 cells xenografted mouse assessed as tumor growth inhibition at 6.25 to 100 mg/kg, po qd for 14 days. In kind it is functional, organism-based. A digest of the protocol:
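Female NCR.nude mice with subcutaneous NCI-PC3 flank tumours, dosed orally once daily (or twice daily at the same daily total) for 14 days from a mean tumour volume of 200 mm3; 5 mice/group. Caliper volume is (L x W x W)/2, measured twice weekly.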

In data set [22] the test system is PC-3. Kind of data set: Antitumor activity against human PC3 cells xenografted mouse assessed as tumor growth inhibition at 10 mg/kg, po qd for 14 days. In kind it is functional, organism-based. Also noted: dose 10 mg/kg. The method, boiled down: as §3
Data set [23] relates to Mus musculus. Put plainly: Inhibition of mTORC1 in human U87 cells xenografted mouse assessed as reduction of phosphorylated p70S6K level at 10 mg/kg, po after 24 hrs. In kind it is functional, organism-based. Also noted: dose 10 mg/kg. The following applies: U-87MG ATCC.
Data set [24] deals with Mus musculus. Kind of data set: Inhibition of mTORC2 in human U87 cells xenografted mouse assessed as reduction of phosphorylated Akt level at 10 mg/kg, po after 24 hrs. In kind it is functional, organism-based. More on the design: dose 10 mg/kg. The following applies: U-87MG ATCC. A digest of the protocol:
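U87 glioma (PTEN-deficient) tumor-bearing mice, four per compound and time point. Tumor and blood were sampled over 24 h. Phospho-Akt was measured in duplicate samples per mouse and expressed relative to time-matched vehicle controls; mean ± one SD.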

The test system of data set [25] is Mus musculus. Kind of data set: Inhibition of mTORC1 in human PC3 cells xenografted mouse assessed as reduction of phosphorylated p70S6K level at 10 mg/kg, po after 6 hrs. The data set is classed as functional, organism-based. More on the design: dose 10 mg/kg. Conditions: PC-3.
Data set [26] relates to Mus musculus. Put plainly: Inhibition of mTORC2 in human PC3 cells xenografted mouse assessed as reduction of phosphorylated Akt level at 10 mg/kg, po after 6 hrs. Also noted: dose 10 mg/kg. Conditions: PC-3. The data set is classed as functional, organism-based. The method, boiled down:
as §4

Chain of Phosphatidylinositol 4,5-bisphosphate 3-kinase catalytic subunit alpha isoform (Homo sapiens) (P42336 whole entry, canonical isoform): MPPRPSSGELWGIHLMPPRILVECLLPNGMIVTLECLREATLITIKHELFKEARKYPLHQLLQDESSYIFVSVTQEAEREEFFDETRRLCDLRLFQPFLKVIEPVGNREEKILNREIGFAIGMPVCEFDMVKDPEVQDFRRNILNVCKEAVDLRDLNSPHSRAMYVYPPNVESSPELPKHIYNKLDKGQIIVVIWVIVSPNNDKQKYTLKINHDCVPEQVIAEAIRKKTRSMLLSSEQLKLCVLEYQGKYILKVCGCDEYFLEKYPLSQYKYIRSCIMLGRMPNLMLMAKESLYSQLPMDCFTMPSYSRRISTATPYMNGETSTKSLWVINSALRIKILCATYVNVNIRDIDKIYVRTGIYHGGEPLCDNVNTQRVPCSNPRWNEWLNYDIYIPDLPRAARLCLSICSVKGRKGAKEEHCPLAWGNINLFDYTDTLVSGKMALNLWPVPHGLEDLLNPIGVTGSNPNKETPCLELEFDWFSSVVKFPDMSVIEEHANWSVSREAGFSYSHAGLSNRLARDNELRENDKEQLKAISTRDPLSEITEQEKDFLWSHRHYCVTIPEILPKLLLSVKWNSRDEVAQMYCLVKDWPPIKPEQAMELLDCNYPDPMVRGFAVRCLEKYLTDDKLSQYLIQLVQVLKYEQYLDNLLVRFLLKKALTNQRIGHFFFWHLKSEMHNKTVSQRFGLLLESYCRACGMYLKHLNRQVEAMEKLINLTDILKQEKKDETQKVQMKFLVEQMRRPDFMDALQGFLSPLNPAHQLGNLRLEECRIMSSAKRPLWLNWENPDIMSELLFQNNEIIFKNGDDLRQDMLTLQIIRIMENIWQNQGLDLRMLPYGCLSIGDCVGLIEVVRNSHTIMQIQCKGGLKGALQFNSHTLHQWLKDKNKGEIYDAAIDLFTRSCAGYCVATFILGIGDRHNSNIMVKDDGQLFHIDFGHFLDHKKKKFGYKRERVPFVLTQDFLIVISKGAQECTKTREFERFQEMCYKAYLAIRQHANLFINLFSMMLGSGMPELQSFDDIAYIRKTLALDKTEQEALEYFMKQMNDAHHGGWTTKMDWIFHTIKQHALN
Chain of Cytochrome P450 2D6 (P10635 whole entry): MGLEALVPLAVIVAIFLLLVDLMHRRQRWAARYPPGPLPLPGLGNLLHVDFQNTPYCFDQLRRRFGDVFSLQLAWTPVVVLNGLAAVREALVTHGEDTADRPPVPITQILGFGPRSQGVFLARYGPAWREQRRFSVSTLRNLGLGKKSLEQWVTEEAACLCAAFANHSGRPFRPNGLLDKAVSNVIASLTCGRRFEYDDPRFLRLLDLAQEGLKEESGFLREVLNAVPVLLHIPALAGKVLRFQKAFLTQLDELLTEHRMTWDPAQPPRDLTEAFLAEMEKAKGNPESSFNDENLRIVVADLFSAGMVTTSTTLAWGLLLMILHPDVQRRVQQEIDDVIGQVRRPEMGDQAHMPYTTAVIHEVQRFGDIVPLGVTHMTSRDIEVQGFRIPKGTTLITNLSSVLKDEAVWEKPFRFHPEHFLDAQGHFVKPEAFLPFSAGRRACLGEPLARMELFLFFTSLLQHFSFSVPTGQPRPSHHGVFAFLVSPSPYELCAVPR
Chain of Cytochrome P450 2C19 (P33261 whole entry): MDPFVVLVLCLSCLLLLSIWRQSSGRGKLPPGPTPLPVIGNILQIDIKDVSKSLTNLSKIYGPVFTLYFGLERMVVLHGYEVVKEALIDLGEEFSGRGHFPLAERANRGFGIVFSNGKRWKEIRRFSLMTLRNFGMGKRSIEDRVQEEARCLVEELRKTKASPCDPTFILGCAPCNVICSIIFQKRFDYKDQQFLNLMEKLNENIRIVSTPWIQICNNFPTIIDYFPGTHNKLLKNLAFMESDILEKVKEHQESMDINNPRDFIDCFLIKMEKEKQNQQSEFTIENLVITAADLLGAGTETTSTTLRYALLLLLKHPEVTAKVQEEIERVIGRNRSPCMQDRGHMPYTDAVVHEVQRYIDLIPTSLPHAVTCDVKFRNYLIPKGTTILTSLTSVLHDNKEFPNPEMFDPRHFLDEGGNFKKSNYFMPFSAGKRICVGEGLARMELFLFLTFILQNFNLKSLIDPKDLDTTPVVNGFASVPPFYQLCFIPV
Chain of Cytochrome P450 2C9 (P11712 whole entry): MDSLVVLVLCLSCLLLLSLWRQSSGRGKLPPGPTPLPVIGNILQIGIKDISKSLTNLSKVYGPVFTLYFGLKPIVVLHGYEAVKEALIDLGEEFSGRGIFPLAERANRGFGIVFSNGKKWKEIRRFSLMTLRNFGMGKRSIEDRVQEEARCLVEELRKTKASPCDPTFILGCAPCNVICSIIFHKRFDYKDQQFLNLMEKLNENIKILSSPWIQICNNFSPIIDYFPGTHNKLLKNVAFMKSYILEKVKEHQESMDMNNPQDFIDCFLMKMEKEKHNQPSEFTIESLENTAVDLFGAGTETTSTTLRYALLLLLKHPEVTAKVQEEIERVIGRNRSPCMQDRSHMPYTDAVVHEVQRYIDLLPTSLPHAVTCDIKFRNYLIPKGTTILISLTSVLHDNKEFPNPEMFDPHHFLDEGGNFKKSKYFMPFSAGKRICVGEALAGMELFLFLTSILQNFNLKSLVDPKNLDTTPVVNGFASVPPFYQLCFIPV
Chain of Phosphatidylinositol 4,5-bisphosphate 3-kinase catalytic subunit gamma isoform (Homo sapiens) (P48736 whole entry, looked up, canonical isoform): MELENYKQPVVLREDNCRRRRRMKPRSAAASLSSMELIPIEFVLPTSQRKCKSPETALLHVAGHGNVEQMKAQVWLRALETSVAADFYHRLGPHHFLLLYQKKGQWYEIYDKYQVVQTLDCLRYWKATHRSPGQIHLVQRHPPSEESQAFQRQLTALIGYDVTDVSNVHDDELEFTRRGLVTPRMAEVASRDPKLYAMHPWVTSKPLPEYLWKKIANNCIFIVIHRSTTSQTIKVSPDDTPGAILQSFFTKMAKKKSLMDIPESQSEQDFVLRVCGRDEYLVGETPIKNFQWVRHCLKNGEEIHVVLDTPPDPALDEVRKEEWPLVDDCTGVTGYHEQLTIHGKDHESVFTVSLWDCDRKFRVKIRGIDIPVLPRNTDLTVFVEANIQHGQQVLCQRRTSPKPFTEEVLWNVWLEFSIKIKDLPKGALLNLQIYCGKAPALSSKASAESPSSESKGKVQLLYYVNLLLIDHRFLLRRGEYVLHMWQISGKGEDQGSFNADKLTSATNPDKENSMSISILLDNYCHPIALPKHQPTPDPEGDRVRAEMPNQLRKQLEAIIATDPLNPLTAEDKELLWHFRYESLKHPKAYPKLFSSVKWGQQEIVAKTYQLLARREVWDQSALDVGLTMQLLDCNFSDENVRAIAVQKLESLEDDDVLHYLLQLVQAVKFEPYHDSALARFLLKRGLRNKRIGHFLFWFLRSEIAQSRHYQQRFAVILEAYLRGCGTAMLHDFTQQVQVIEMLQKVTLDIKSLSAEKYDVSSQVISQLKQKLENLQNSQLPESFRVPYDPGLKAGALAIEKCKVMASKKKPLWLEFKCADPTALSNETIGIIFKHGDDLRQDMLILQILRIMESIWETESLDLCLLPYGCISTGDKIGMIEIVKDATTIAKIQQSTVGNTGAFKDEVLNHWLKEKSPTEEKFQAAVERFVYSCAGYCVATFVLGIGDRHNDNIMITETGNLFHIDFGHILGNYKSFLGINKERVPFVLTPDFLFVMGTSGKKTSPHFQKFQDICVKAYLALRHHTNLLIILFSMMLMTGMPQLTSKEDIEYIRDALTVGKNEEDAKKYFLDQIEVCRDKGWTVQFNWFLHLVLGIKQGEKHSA
Chain of Cytochrome P450 3A4 (P08684 whole entry): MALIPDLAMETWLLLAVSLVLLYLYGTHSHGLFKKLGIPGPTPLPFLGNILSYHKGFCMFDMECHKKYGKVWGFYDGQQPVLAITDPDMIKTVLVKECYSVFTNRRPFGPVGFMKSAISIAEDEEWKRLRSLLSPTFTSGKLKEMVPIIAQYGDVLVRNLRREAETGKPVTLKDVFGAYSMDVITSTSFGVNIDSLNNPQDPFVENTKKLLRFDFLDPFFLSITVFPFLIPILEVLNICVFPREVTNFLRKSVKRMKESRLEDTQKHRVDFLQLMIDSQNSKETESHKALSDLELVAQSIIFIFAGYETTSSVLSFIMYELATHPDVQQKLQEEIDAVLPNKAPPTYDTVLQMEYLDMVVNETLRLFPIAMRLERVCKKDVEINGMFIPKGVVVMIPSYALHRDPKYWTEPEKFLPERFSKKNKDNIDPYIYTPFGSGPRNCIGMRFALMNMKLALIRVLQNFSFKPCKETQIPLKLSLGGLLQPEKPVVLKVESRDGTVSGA

In the case of `CCNC(=O)Nc1ccc(-c2nc3c(c(N4CCOCC4)n2)CCN(c2ncccn2)C3)cc1`, the CLhep predicted in data set [1] is 31 mL/min/kg; in [3], 13 mL/min/kg; in [14], 40 mL/min/kg. The values for the fraction unbound in data set [2], in [8] and in data set [13] were 0.01, 0.01 and 0.02, respectively. Also, the inhibition in [4], in data set [5] and in data set [11] was 50% throughout. Also, the “inhibition (INH)” value on Cytochrome P450 2C9, at Cytochrome P450 1A2, on Cytochrome P450 3A4, on Cytochrome P450 2C19 and on Cytochrome P450 2D6 was “Not Active” each time. Besides, the Activity in the data set on Mus musculus [6] is listed as greater than 10%. Besides, the IC50 is 290 nM in the data set with PC-3 [7] and 25 nM in data set [18]. The Ki in [9] came to 5.5 nM. The AUC in data set [10] turned out to be 5.7 µM·h. Also, the inhibition entry in the data set with Mus musculus [12] and in the data set with Mus musculus [17] was “Active” each time. Also, the half-life in data set [15] was 42 min. Further, the Vd in data set [16] is 1.1 L/kg. In data set [19], this compound returned a bioavailability of 70%. This compound had a clearance in [20] of 22 mL/min/kg. Besides, in the data set on PC-3 [21], the TGI result was “Active”.
Consider `CO[C@H]1C[C@@H]2CC[C@@H](C)[C@@](O)(O2)C(=O)C(=O)N2CCCC[C@H]2C(=O)O[C@H]([C@H](C)C[C@@H]2CC[C@@H](O)[C@H](OC)C2)CC(=O)[C@H](C)/C=C(\C)[C@@H](O)[C@@H](OC)C(=O)[C@H](C)C[C@H](C)/C=C/C=C/C=C/1C`, for which, in the data set on PC-3 [22], the TGI result is “Active”. For the same compound, in the data set on Mus musculus [23], the inhibition entry was “Active”. Moreover, the inhibition result in the data set on Mus musculus [24] was “inactive”.
On to `Cc1c(CN2CCN(C(=O)[C@H](C)O)CC2)sc2c(N3CCOCC3)nc(-c3cnc(N)nc3)nc12`, for which the inhibition entry with Mus musculus [25] and in the data set with Mus musculus [26] was “Active” throughout.
